Each structure is given as a SMILES string.

By GI50 is commonly meant the concentration at which growth is held to half of that of the control. A word on the TGI: it is the concentration at which net growth stops. Read a low TGI as greater sensitivity of the cells.

Common to all, as to format: functional
The nature of assay [1]: Cytotoxicity against human PCO3 cells by sulforhodamine B assay. As to conditions: for CC50: read-out: LC50 (the source's name). An outline of the steps: (§1)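 Growth of the human tumor cell line was read colorimetrically with sulforhodamine B, following the NCI standard protocol, with doxorubicin as positive control. Compounds were tested at four concentrations in 10-fold dilutions (0.25 to 250). Dose-response curves gave GI50 (the concentration for 50% growth inhibition), TGI (total growth inhibition) and LC50 (50% cell death).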
(The SRB assay estimates cell density from bound dye.)

Another assay concerns UACC-62. Put plainly: Cytotoxicity against human UACC62 cells by sulforhodamine B assay. An outline of the steps: as §1
In the next assay the test system is K562. In words: Cytotoxicity against human K562 cells by sulforhodamine B assay. As to conditions: for CC50: read-out: LC50 (the source's name). An outline of the steps: as §1
The test system of another assay is MCF7. Put plainly: Cytotoxicity against human MCF7 cells by sulforhodamine B assay. As to conditions: for CC50: read-out: LC50 (the source's name). An outline of the steps:
as §1

The test system of a further assay is OVCAR-3. In words: Cytotoxicity against human OVCAR-3 cells by sulforhodamine B assay. As to conditions: for CC50: read-out: LC50 (the source's name). An outline of the steps: as §1
The nature of assay [2]: Cytotoxicity against human NCI/ADR cells by sulforhodamine B assay. As to conditions: NCI/ADR-RES; for CC50: read-out: LC50 (the source's name). An outline of the steps:
as §1

The test system of the next assay is NCI-H460. Put plainly: Cytotoxicity against human NCI-H460 cells by sulforhodamine B assay. As to conditions: for CC50: read-out: LC50 (the source's name). An outline of the steps:
as §1

The test system of another assay is HT-29. Put plainly: Cytotoxicity against human HT-29 cells by sulforhodamine B assay. As to conditions: for CC50: read-out: LC50 (the source's name). An outline of the steps:
as §1

With `CC1=CC[C@@H]([C@@](C)(O)CCCC(C)(C)NC(=S)N/N=C(/C)c2ccccc2)CC1`, the GI50 was 19.9 µM in assay [1]; 22.4 µM with UACC-62; 0.01 µM with K562; 23.6 µM in the assay with MCF7; 14.3 µM in the assay with OVCAR-3; 0.75 µM in assay [2]. The GI50 came out at 12.6 µM in the assay with NCI-H460 and 28.4 µM with HT-29. Moreover, the TGI in assay [1] is more than 100 µM; in the assay with UACC-62 it was 93.3 µM; with K562, 0.07 µM; in the assay with MCF7 it was 62.9 µM; with OVCAR-3 it was 59.5 µM; in assay [2], more than 100 µM. The TGI in the assay with NCI-H460 and in the assay with HT-29 was more than 100 µM throughout. Further, the CC50 was more than 100 µM in assay [1]; 1.54 µM in the assay on K562; more than 100 µM with MCF7; more than 100 µM in the assay on OVCAR-3; more than 100 µM in assay [2]; more than 100 µM in the assay with NCI-H460. In the assay on HT-29, the CC50 was more than 100 µM. In addition, the LC50 (50% cell kill) in the assay with UACC-62 is more than 100 µM.

Regarding `CC1=CC[C@@H]([C@@](C)(O)CCCC(C)(C)NC(=S)N/N=C\c2ccccc2[N+](=O)[O-])CC1`, the GI50 in assay [1] worked out at 39.9 µM; in the assay with UACC-62, 6.05 µM; in the assay on K562, 0.19 µM; with MCF7, 18.6 µM; with OVCAR-3, 7.39 µM; in assay [2], 20.4 µM. Also, the values for the GI50 in the assay on NCI-H460 and in the assay with HT-29 were 20.6 µM and 6.94 µM, respectively. Besides, the TGI in assay [1] was more than 100 µM; in the assay on UACC-62 it was 16.6 µM; with K562, 7.84 µM; in the assay on MCF7, more than 100 µM; in the assay with OVCAR-3, 16.2 µM; in assay [2], more than 100 µM. The TGI in the assay with NCI-H460 was more than 100 µM; in the assay on HT-29 it was 16.8 µM. Further, the CC50 in assay [1] was more than 100 µM; in the assay with K562, more than 100 µM; in the assay with MCF7 it was more than 100 µM; in the assay on OVCAR-3 it was 41.9 µM; in assay [2], more than 100 µM; with NCI-H460, more than 100 µM. Further, in the assay on HT-29, the CC50 came out at 44.4 µM. Moreover, the LC50 (50% cell kill) with UACC-62 was determined as 49.3 µM.

`CC1=CC[C@@H]([C@@](C)(O)CCCC(C)(C)NC(=S)NN)CC1`: the GI50 in assay [1] is 26.8 µM; in the assay on UACC-62, 18.5 µM; in the assay on K562, 0.02 µM; in the assay with MCF7 it was 15.3 µM; in the assay on OVCAR-3, 17.2 µM; in assay [2], 0.76 µM. Besides, the results for the GI50 in the assay with NCI-H460 and in the assay on HT-29 were 12.8 µM and 49.4 µM, respectively. The TGI is more than 100 µM in assay [1]; more than 100 µM in the assay with UACC-62; 0.38 µM with K562; 84.2 µM with MCF7; more than 100 µM in the assay on OVCAR-3; 29 µM in assay [2]. In addition, the TGI is 84 µM in the assay on NCI-H460 and more than 100 µM in the assay with HT-29. The CC50 in assay [1] was more than 100 µM; with K562, 9.58 µM; in the assay on MCF7, more than 100 µM; in the assay on OVCAR-3 it was more than 100 µM; in assay [2] it was more than 100 µM; with NCI-H460, more than 100 µM. Further, the CC50 in the assay with HT-29 is more than 100 µM. This compound also displayed an LC50 (50% cell kill) in the assay with UACC-62 of more than 100 µM.

Consider `COc1cccc2c1C(=O)c1c(O)c3c(c(O)c1C2=O)C[C@@](O)(C(=O)CO)C[C@@H]3O[C@H]1C[C@H](N)[C@H](O)[C@H](C)O1` [DOXORUBICIN], for which the GI50 in assay [1] is 0.17 µM; in the assay with UACC-62, 0.18 µM; in the assay with K562, 0.03 µM; in the assay on MCF7, 0.04 µM; with OVCAR-3, 0.07 µM; in assay [2], 5.99 µM. Further, the GI50 was found to be 0.05 µM with NCI-H460 and 0.18 µM in the assay on HT-29. The TGI is 2.3 µM in assay [1]; 0.55 µM in the assay with UACC-62; 0.33 µM in the assay on K562; 1.84 µM in the assay with MCF7; 8.11 µM in the assay on OVCAR-3; more than 100 µM in assay [2]. Further, the TGI is 1.42 µM in the assay with NCI-H460 and 46 µM in the assay with HT-29. Moreover, the CC50 is more than 100 µM in assay [1]; more than 100 µM in the assay with K562; 46 µM in the assay on MCF7; more than 100 µM in the assay on OVCAR-3; more than 100 µM in assay [2]; 37.9 µM with NCI-H460. The CC50 with HT-29 was more than 100 µM.

Regarding `CC1=CC[C@@H]([C@@](C)(O)CCCC(C)(C)NC(=S)N/N=C\c2ccc(Cl)cc2)CC1`, the GI50 in assay [1] is 7.58 µM; with UACC-62, 7.35 µM; with K562 it was 0.04 µM; with MCF7, 6.89 µM; in the assay on OVCAR-3, 6.66 µM; in assay [2], 7.58 µM. Besides, the GI50 with NCI-H460 worked out at 8.72 µM; in the assay with HT-29 it was 7.35 µM. Besides, the TGI in assay [1] came to 22.7 µM; in the assay on UACC-62 it was 13.8 µM; in the assay on K562 it was 0.73 µM; in the assay on MCF7, 15.8 µM; with OVCAR-3, 12.8 µM; in assay [2], 36.4 µM. Moreover, the TGI with NCI-H460 is more than 100 µM; with HT-29 it was 22.6 µM. For the same compound, the CC50 was 48.5 µM in assay [1]; 10.3 µM in the assay with K562; 44.3 µM in the assay on MCF7; 40.6 µM in the assay with OVCAR-3; more than 100 µM in assay [2]; more than 100 µM with NCI-H460. Also, the CC50 in the assay with HT-29 turned out to be 47.3 µM. This compound also came in with an LC50 (50% cell kill) in the assay with UACC-62 of 40.6 µM.

In the case of `CC1=CC[C@@H]([C@@](C)(O)CCCC(C)(C)NC(=S)N/N=C\c2ccc(O)cc2)CC1`, the GI50 in assay [1] turned out to be 6.23 µM; in the assay with UACC-62, 8.87 µM; with K562, 0.6 µM; in the assay on MCF7, 6.23 µM; with OVCAR-3 it was 6.23 µM; in the assay on NCI-H460, 1.46 µM. This compound also showed a GI50 with HT-29 of 8.15 µM. Further, the TGI in assay [1] was 13.9 µM; with UACC-62 it was 40.1 µM; in the assay with K562, 31.1 µM; in the assay with MCF7, 21.2 µM; in the assay with OVCAR-3, 17.4 µM; in the assay with NCI-H460 it was 20.7 µM. The compound further had a concentration for total growth inhibition (TGI) in the assay on HT-29 of 31.5 µM. Further, the CC50 in assay [1] is 50.1 µM; in the assay on K562 it was more than 100 µM; in the assay with MCF7, 56.4 µM; with OVCAR-3 it was 54.4 µM; in assay [2] it was more than 100 µM; in the assay with NCI-H460 it was more than 100 µM. Further, in the assay on HT-29, the CC50 was 58.5 µM. The LC50 (50% cell kill) in the assay with UACC-62 was 55.6 µM.

As for `CC1=CC[C@@H]([C@@](C)(O)CCCC(C)(C)NC(=S)N/N=C\c2ccc([N+](=O)[O-])cc2)CC1`, the GI50 in assay [1] came to 18.1 µM; with UACC-62 it was 20.8 µM; in the assay on K562 it was 4.22 µM; in the assay on MCF7, 17.7 µM; in the assay on OVCAR-3, 13.4 µM; in assay [2], 12.8 µM. The values for the GI50 in the assay on NCI-H460 and in the assay on HT-29 were 10.1 µM and 12.3 µM, respectively. The total growth inhibition concentration (TGI) in assay [1] is more than 100 µM; in the assay on UACC-62, 62.2 µM; in the assay on K562, 9.56 µM; in the assay on MCF7 it was more than 100 µM; in the assay with OVCAR-3 it was 88.6 µM; in assay [2] it was more than 100 µM. The figures for the TGI with NCI-H460 and with HT-29 were more than 100 µM and 62.8 µM, respectively. Besides, the CC50 in assay [1] is more than 100 µM; with K562, 45.5 µM; in the assay with MCF7, more than 100 µM; in the assay with OVCAR-3, more than 100 µM; in assay [2], more than 100 µM; in the assay on NCI-H460, more than 100 µM. For the same compound, the CC50 in the assay on HT-29 was more than 100 µM. Moreover, in the assay on UACC-62, the LC50 (50% cell kill) is more than 100 µM.
